Experimental data taken from ChEMBL document CHEMBL1149316, “Bioisosteric modifications of 2-arylureidobenzoic acids: selective noncompetitive antagonists for the homomeric kainate receptor subtype GluR5” (J Med Chem, 2004).
Activity calls are given as the source filed them. The rule behind the calls is not given here.

Assays:
Mus musculus = assay: Effect on ATPA-induced rigidity in mouse dosed intravenously 30 mins before ATPA administration; assay type: functional; conditions: iv
How it was run: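 Female NMRI mice (20–25 g) received test substance iv (n = 8 per dose) 30 min before iv ATPA at 30 mg/kg. ATPA was given at 3 mg/mL in saline, pH 7. Rigidity was scored 30 min after ATPA as loss of righting and lack of movement on a 45° grid. Results were taken as the percent of mice rigid, and ED50 was derived.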

Glutamate receptor 3 = Glutamate receptor 3 (Rattus norvegicus, UniProt P19492); assay: Antagonist activity at rat homomeric recombinant GluR3 expressed in HEK293 cells assessed as inhibition of intracellular calcium concentration by FLIPR assay; assay type: functional, cell-based
How it was run: (§1)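 AMPA-subunit HEK293 lines were grown with 100 μg/mL SPD 502 in the medium. Cells were loaded with 2 μM Fluo-4-AM for 30 min at room temperature and washed into Na⁺-free Ringer at pH 7.4. All solutions contained 100 μM cyclothiazide. Test compound was preincubated 1.5 min before 25 μM Glu (final) was added. The Ca²⁺ rise was read by FLIPR at room temperature. Solvent (EtOH or DMSO) was ≤1.0%.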

Glutamate receptor 1 = Glutamate receptor 1 (Rattus norvegicus, UniProt P19490); assay: Antagonist activity at rat homomeric recombinant GluR1 expressed in HEK293 cells assessed as inhibition of intracellular calcium concentration by FLIPR assay; assay type: functional, cell-based; how it was run: as §1
[1] = target: Glutamate receptor 3 (Rattus norvegicus) (UniProt P19492); assay: Antagonist activity at rat homomeric recombinant GluR3 expressed in HEK293 cells assessed as inhibition of intracellular calcium concentration at 30 uM by FLIPR assay; assay type: functional, cell-based; how it was run: as §1
Glutamate receptor 4 = Glutamate receptor 4 (Rattus norvegicus, UniProt P19493); assay: Antagonist activity at rat homomeric recombinant GluR4 expressed in HEK293 cells assessed as inhibition of intracellular calcium concentration by FLIPR assay; assay type: functional, cell-based; how it was run: as §1
[2] = target: Glutamate receptor 4 (Rattus norvegicus) (UniProt P19493); assay: Antagonist activity at rat homomeric recombinant GluR4 expressed in HEK293 cells assessed as inhibition of intracellular calcium concentration at 30 uM by FLIPR assay; assay type: functional, cell-based; how it was run: as §1
[3] = target: Glutamate receptor 2 (Rattus norvegicus) (UniProt P19491); assay: Antagonist activity at rat homomeric recombinant GluR2 expressed in HEK293 cells assessed as inhibition of intracellular calcium concentration at 30 uM by FLIPR assay; assay type: functional, cell-based; how it was run: as §1
[4] = target: Glutamate receptor 1 (Rattus norvegicus) (UniProt P19490); assay: Antagonist activity at rat homomeric recombinant GluR1 expressed in HEK293 cells assessed as inhibition of intracellular calcium concentration at 30 uM by FLIPR assay; assay type: functional, cell-based; how it was run: as §1
[5] = target: T1, Glutamate receptor ionotropic, kainate 1 (Homo sapiens, UniProt P39086); assay: Antagonist activity at human homomeric GluR5 expressed in HEK293 cells assessed as inhibition of intracellular calcium concentration by FLIPR assay; assay type: functional, cell-based
[6] = target: T1, Glutamate receptor ionotropic, kainate 1; assay: Displacement of [3HATPA from human recombinant GluR5
How it was run: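 GluR5 HEK293 membranes were washed in 50 mM Tris-HCl (pH 7.1) at 0–4 °C and centrifuged at 27000g. 46–84 μg protein was incubated with 3 nM [³H]ATPA for 60 min at 2 °C. Nonspecific binding was defined with 0.6 mM Glu. Binding was stopped by rapid filtration and counted by liquid scintillation. Compounds were tested at 3–30 μM.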

[7] = target: Glutamate receptor ionotropic, kainate 2 (Homo sapiens, UniProt Q13002); assay: Antagonist activity at human homomeric GluR6 expressed in HEK293 cells assessed as inhibition of intracellular calcium concentration by FLIPR assay; assay type: functional, cell-based
How it was run: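 Stably transfected HEK293 cells were grown in DMEM with 10% FCS at 37 °C. Cells were plated on PEI-coated plates 24 h before loading with 2 μM Fluo-4-AM for 60 min at room temperature, then washed into Na⁺-free Ringer at pH 7.4. Test compound was preincubated 1.5 min, then 0.2 μM domoic acid (final) was added. The Ca²⁺ rise was read by FLIPR (ex 488 nm, em 510–570 nm). IC50 reported.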

Glutamate receptor 2 = Glutamate receptor 2 (Rattus norvegicus, UniProt P19491); assay: Antagonist activity at rat homomeric recombinant GluR2 expressed in HEK293 cells assessed as inhibition of intracellular calcium concentration by FLIPR assay; assay type: functional, cell-based
How it was run: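 Cells were loaded with 2 μM Fluo-4-AM for 30 min at room temperature and washed into Na⁺-free Ringer at pH 7.4. All solutions contained 100 μM cyclothiazide. The Ca²⁺ rise was read by FLIPR at room temperature. Solvent (EtOH or DMSO) was ≤1.0%.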

Chain of Glutamate receptor 2 (P19491 whole entry): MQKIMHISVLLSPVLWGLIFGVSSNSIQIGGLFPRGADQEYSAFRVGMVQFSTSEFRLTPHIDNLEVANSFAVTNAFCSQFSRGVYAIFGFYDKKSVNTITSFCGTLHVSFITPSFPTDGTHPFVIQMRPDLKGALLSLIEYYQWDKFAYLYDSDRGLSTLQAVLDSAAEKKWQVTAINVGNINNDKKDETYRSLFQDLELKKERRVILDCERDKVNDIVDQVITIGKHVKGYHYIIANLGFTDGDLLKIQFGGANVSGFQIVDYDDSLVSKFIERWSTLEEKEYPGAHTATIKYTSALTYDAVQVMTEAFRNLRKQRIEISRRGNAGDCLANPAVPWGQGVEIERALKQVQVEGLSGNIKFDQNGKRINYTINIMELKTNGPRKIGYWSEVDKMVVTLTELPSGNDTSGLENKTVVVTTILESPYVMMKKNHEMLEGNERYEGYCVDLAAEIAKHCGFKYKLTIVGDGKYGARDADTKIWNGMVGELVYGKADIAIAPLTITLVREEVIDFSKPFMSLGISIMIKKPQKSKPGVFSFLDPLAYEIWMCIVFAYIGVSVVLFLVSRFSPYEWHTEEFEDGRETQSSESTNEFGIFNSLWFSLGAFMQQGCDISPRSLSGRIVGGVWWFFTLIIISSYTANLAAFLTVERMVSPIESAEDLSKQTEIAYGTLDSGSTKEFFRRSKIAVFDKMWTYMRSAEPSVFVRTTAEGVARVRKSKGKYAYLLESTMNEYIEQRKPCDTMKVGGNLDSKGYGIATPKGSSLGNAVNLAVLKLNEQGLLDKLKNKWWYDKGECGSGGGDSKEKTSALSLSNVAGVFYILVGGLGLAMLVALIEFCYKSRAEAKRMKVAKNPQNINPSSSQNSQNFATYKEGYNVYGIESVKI
Chain of Glutamate receptor 2 (Rattus norvegicus) (P19491 whole entry): as above
Chain of Glutamate receptor 1 (Rattus norvegicus) (P19490 whole entry): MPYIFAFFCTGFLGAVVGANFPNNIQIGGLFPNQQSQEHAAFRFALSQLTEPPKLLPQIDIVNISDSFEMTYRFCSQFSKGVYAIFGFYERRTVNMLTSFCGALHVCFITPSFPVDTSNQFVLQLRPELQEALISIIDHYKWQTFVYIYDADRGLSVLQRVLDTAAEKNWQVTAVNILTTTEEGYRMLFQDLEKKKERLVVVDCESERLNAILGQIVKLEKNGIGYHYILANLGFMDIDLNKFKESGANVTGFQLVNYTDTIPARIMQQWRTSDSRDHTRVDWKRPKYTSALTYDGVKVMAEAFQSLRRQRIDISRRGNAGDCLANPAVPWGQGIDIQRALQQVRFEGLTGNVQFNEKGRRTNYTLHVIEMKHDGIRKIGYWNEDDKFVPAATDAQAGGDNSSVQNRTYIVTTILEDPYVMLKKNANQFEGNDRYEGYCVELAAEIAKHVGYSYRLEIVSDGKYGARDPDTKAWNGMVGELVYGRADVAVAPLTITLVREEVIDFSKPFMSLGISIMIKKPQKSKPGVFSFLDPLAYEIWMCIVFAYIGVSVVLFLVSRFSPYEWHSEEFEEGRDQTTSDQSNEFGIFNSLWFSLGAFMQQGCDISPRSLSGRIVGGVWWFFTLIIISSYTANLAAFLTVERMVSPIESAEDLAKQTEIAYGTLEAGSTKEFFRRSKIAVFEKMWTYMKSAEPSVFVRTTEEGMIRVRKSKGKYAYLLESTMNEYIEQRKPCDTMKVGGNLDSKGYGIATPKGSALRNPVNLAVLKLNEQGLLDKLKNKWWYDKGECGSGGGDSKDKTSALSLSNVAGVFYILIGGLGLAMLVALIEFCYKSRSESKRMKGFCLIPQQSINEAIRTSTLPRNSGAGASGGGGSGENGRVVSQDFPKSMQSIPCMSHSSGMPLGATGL
Chain of Glutamate receptor 1 (P19490 whole entry): as above
Chain of Glutamate receptor 4 (Rattus norvegicus) (P19493 whole entry): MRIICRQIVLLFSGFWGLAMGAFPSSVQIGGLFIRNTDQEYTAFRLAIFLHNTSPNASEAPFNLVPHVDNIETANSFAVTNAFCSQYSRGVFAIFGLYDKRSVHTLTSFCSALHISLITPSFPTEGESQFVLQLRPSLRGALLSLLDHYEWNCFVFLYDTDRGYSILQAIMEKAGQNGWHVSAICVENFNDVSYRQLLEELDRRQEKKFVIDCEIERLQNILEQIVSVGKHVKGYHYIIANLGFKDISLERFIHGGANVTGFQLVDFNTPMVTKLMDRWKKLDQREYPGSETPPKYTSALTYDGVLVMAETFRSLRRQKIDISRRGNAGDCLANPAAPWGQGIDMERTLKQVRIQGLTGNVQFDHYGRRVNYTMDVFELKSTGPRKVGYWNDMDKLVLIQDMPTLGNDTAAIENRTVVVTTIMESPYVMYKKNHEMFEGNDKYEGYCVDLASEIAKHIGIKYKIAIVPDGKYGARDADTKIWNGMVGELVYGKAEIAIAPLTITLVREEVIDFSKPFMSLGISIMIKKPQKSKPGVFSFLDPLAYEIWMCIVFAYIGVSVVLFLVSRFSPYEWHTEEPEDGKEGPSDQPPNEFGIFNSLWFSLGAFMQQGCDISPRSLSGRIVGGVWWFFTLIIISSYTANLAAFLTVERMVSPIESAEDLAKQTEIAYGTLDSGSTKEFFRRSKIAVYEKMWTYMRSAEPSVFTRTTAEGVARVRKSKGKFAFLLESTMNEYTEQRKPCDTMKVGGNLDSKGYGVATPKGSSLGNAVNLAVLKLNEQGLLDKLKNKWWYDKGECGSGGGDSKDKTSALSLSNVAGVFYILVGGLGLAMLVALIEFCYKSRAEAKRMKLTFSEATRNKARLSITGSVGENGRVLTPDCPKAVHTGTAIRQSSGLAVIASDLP
Chain of Glutamate receptor 4 (P19493 whole entry): as above
Chain of Glutamate receptor 3 (P19492 whole entry): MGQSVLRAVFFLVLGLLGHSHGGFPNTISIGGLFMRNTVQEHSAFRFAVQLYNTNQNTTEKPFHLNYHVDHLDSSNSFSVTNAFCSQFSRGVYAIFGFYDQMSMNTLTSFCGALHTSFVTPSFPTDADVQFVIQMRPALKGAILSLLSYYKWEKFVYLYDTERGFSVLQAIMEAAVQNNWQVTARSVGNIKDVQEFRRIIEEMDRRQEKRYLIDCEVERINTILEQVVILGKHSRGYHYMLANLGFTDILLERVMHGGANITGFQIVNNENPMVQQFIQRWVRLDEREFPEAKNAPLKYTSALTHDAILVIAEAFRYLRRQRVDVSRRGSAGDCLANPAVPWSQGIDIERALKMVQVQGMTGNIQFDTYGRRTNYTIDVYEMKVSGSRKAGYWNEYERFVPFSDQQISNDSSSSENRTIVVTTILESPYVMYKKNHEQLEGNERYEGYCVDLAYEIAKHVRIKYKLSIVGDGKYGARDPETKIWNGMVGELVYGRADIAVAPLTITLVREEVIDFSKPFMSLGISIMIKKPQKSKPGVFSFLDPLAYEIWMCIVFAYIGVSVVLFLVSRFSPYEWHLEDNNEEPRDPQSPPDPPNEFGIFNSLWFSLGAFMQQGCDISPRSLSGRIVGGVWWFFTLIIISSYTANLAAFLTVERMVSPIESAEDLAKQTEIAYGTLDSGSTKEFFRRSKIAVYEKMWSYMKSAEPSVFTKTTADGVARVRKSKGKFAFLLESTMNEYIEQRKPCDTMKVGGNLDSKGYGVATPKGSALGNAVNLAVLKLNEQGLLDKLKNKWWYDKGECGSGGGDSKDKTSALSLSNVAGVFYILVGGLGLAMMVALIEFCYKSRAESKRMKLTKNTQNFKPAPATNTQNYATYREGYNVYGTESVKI
Chain of Glutamate receptor 3 (Rattus norvegicus) (P19492 whole entry): as above
T1 sequence (P39086 whole entry): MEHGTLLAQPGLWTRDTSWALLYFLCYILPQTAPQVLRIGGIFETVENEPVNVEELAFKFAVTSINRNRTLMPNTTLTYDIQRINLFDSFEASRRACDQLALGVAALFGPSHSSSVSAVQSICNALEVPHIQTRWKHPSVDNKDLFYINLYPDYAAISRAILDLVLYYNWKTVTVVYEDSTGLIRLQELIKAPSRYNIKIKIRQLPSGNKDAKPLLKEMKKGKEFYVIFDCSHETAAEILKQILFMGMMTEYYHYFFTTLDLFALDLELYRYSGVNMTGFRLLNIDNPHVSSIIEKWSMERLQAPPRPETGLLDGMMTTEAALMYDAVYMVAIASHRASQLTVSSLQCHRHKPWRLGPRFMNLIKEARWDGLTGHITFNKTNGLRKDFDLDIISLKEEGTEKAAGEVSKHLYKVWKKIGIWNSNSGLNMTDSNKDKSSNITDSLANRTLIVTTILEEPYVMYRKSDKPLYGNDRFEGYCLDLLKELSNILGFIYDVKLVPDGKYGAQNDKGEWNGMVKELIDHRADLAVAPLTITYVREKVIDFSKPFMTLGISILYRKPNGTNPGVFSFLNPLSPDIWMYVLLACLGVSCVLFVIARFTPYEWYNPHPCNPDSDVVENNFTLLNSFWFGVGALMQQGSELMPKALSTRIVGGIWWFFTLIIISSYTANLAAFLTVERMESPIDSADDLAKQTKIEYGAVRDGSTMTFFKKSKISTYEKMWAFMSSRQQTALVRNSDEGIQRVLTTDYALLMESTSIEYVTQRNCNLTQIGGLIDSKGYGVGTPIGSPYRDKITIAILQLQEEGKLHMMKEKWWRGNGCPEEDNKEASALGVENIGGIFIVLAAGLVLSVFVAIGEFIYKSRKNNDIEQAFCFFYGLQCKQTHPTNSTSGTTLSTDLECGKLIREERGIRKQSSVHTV

Work on `O=C(Nc1ccc2ccccc2c1)Nc1cc(Cl)ccc1C(=O)O` yielded an ED50 (Mus musculus) of over 30 mg/kg, an IC50 (Glutamate receptor 3) of over 100 µM and an IC50 (Glutamate receptor 1) of over 100 µM. The Activity [1] was “inactive”, the IC50 (Glutamate receptor 4) was over 100 µM and the Activity [2] was “inactive”. The Activity [3] was “inactive” and the Activity [4] was “inactive”.

For `N#Cc1ccc(Cl)cc1NC(=O)Nc1cccc(C(F)(F)F)c1`, the IC50 [5] was over 3 µM.

Work on `COC(=O)c1ccc(Cl)cc1NC(=O)Nc1cccc(Br)c1` yielded an IC50 [5] of over 30 µM.

For `O=C(Nc1cccc(C(F)(F)F)c1)Nc1cc(Cl)ccc1CO`, the IC50 [5] was over 10 µM.

`O=C(Nc1cccc(Br)c1)Oc1cc(Cl)ccc1C(=O)O` showed an IC50 [5] of over 30 µM.

`O=C(Nc1cccc(Br)c1)Nc1cc(Cl)ccc1S(=O)(=O)O` was tested, and the IC50 [6] was over 30 µM, the IC50 [7] was 37 µM and the ED50 (Mus musculus) was 29 mg/kg. The IC50 (Glutamate receptor 3) was over 100 µM, the IC50 (Glutamate receptor 1) was over 100 µM and the IC50 (Glutamate receptor 4) was over 100 µM. For the same molecule, the IC50 (Glutamate receptor 2) was over 100 µM and the IC50 [5] was 1.5 µM.

`O=C(Nc1cccc(Br)c1)Nc1cc(Cl)ccc1-c1nc(=O)o[nH]1` gave an IC50 [6] of over 30 µM, an IC50 [7] of over 30 µM and an ED50 (Mus musculus) of over 100 mg/kg. The IC50 (Glutamate receptor 3) was over 100 µM, the IC50 (Glutamate receptor 1) was over 100 µM and the Activity [1] was “inactive”. For the same molecule, the IC50 (Glutamate receptor 4) was over 100 µM, the Activity [2] was “inactive” and the IC50 (Glutamate receptor 2) was over 100 µM. For the same molecule, the Activity [3] was “inactive”, the Activity [4] was “inactive” and the IC50 [5] was 4.6 µM.

Work on `O=C(Nc1cccc(Br)c1)Nc1cc(Cl)ccc1[N+](=O)[O-]` yielded an IC50 [5] of over 3 µM.

`O=C(Nc1cccc(Br)c1)n1[nH]c(=O)c2ccc(Cl)cc21` gave an IC50 [5] of over 50 µM.

`O=C(Nc1cccc(Br)c1)Nc1cc(Cl)ccc1C(=O)O` was tested, and the IC50 (Glutamate receptor 3) was over 100 µM, the IC50 (Glutamate receptor 1) was over 100 µM and the Activity [1] was “inactive”. The IC50 (Glutamate receptor 4) was over 100 µM, the Activity [2] was “inactive” and the IC50 (Glutamate receptor 2) was over 100 µM. The Activity [3] was “inactive” and the Activity [4] was “inactive”.

Work on `O=C(O)Cc1ccc(Cl)cc1NC(=O)Nc1cccc(Br)c1` yielded an IC50 [6] of over 30 µM, an IC50 [7] of over 50 µM and an ED50 (Mus musculus) of over 30 mg/kg. The IC50 (Glutamate receptor 3) was over 100 µM, the IC50 (Glutamate receptor 1) was over 100 µM and the Activity [1] was “inactive”. The IC50 (Glutamate receptor 4) was over 100 µM, the Activity [2] was “inactive” and the IC50 (Glutamate receptor 2) was over 100 µM. The Activity [3] was “inactive”, the Activity [4] was “inactive” and the IC50 [5] was 3.6 µM.

Molecule `O=C(O)CCc1ccc(Cl)cc1NC(=O)Nc1cccc(Br)c1` has an IC50 [5] of over 30 µM.

`Nc1ccc(Cl)cc1NC(=O)Nc1cccc(C(F)(F)F)c1` gave an IC50 [5] of over 30 µM.

`O=C(Nc1cccc(Br)c1)Nc1cc(Cl)ccc1-c1nnn[nH]1` gave an IC50 [6] of over 30 µM, an IC50 [7] of over 10 µM and an ED50 (Mus musculus) of 5.5 mg/kg. The IC50 (Glutamate receptor 3) was over 100 µM, the IC50 (Glutamate receptor 1) was over 100 µM and the Activity [1] was “inactive”. For the same molecule, the IC50 (Glutamate receptor 4) was over 100 µM, the Activity [2] was “inactive” and the IC50 (Glutamate receptor 2) was over 100 µM. For the same molecule, the Activity [3] was “inactive”, the Activity [4] was “inactive” and the IC50 [5] was 2 µM.

In the case of `O=C(Nc1cccc(C(F)(F)F)c1)Nc1cc(Cl)ccc1O`, the IC50 [5] is reported as over 30 µM.

With `O=C(O)c1ccc(Cl)cc1Nc1c(Nc2cccc(Br)c2)c(=O)c1=O` the IC50 [5] was over 30 µM.

In the case of `O=C(Nc1cccc(C(F)(F)F)c1)Nc1cc(Cl)ccc1[N+](=O)[O-]`, the IC50 [5] is reported as over 3 µM.
